Data on six compounds can be found in ChEMBL document CHEMBL4251637, “Picolyl amides of betulinic acid as antitumor agents causing tumor cell apoptosis” (Eur J Med Chem, 2018).

Usually pIC50 stands for −log10 of the IC50, conventionally taken in molar units.

pIC50: −log10 of the molar value. Activity calls are given as the source filed them. The calls are words filed in the database; no cut-off is given here.

Data set [1] can be described thus: Therapeutic index, ratio of IC50 for human BJ cells to IC50 for human G361 cells. The format is toxicity. The conditions noted are these: BJ cells versus G361 cells, read-out: Ratio IC50. An outline of the steps:
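Therapeutic index is IC50 in normal BJ fibroblasts divided by IC50 in G-361 melanoma cells. Both IC50 values come from the 72 h cytotoxicity test, with cells grown in DMEM with 10% FBS, 2 mM L-glutamine and antibiotics at 37 °C, 5% CO2.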

A further data set concerns BJ. Put plainly: Cytotoxicity against human BJ cells after 72 hrs by calcein-AM dye based fluorescence assay. The format is cell-based. Summed up: (§1)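 Cells from ATCC, grown in DMEM with 10% fetal bovine serum, 2 mM L-glutamine and 1% penicillin-streptomycin at 37 °C, 5% CO2, humidified, and passaged by trypsinization two or three times weekly. Compound exposure lasted 72 h and the read-out was IC50 (µM).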

The subject of data set [2] is G-361. The data set is described as follows: Cytotoxicity against human G361 cells after 72 hrs by calcein-AM dye based fluorescence assay. It is filed as functional, cell-based. To be noted: G-361, 72 h. Summed up:
as §1

The test system of a further data set is CCRF-CEM. Put plainly: Cytotoxicity against human CEM cells after 72 hrs by calcein-AM dye based fluorescence assay. It is filed as functional, cell-based. Summed up:
as §1

Another data set relates to HeLa. The data set is described as follows: Cytotoxicity against human HeLa cells after 72 hrs by calcein-AM dye based fluorescence assay. The format is functional, cell-based. Summed up:
as §1

In another data set the test system is MCF7. Put plainly: Cytotoxicity against human MCF7 cells after 72 hrs by calcein-AM dye based fluorescence assay. It is filed as functional, cell-based. The conditions noted are these: MCF7, 72 h. An outline of the steps: as §1
Data set [3] concerns G-361. The data set is described as follows: Induction of apoptosis in human G361 cells assessed as downregulation of total Rb expression at 12.5 to 25 uM after 24 hrs by Western blot analysis. The format is functional, cell-based. Summed up:
(§2)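 G-361 cells seeded in 100-mm dishes at 1.5 × 10⁶ cells/mL and stabilized 24 h, then treated 24 h with 0.5–25 µM; DMSO vehicle controls. Lysed in RIPA buffer pH 7.4 and protein measured by Bradford. Run on 10% or 12% SDS-PAGE, blotted to nitrocellulose, probed overnight with primary antibodies, then HRP secondary and chemiluminescence. β-actin loading control, compared with untreated cells; three repeats.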

In data set [4] the test system is G-361. Put plainly: Cell cycle arrest in human G361 cells assessed as increase in accumulation at G0/G1 phase at 0.5 to 25 uM after 24 hrs by propidium iodide staining-based flow cytometry. It is filed as functional. Summed up: (§3)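 G-361 melanoma cells grown in DMEM with 10% FBS, 2 mM L-glutamine and penicillin-streptomycin at 37 °C, 5% CO2. Cells were seeded and left 24 h, then treated with 0.5, 2.5, 12.5 or 25 µM for 24 h. Trypsinized cells were fixed and stained with 0.1% Triton X-100, 0.2 mg/mL RNase A and 10 µg/mL propidium iodide in PBS. DNA content was read by flow cytometry and phases quantified from histograms; three repeats.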

Data set [5] relates to G-361. Put plainly: Effect on total p44/42 level in human G361 cells at 0.5 to 25 uM after 24 hrs by Western blot analysis. It is filed as cell-based. The conditions noted are these: g-361, 24 h. An outline of the steps: as §2
For orientation: In western blotting, separated proteins are transferred to a membrane and probed.

Data set [6] has as its system G-361. Put plainly: Induction of apoptosis in human G361 cells assessed as increase in caspase-3/7 activity using Ac-DEVD-AMC as substrate at 25 uM after 24 hrs by fluorescence assay relative to control. It is filed as functional. Summed up: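 Treated G-361 cells (0.5–25 µM, 24 h) were extracted on ice in CHAPS/HEPES buffer pH 7.4 with protease inhibitors, and lysates equalized by Bradford protein. Incubated 1 h with Ac-DEVD-AMC in PIPES/DTT buffer pH 7.3; Ac-DEVD-CHO lysates served as negative control. Fluorescence read at 346/442 nm and expressed as fold over untreated control. Three experiments in triplicate; one-way ANOVA.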

The subject of data set [7] is G-361. Put plainly: Induction of apoptosis in human G361 cells assessed as effect on Bcl2 expression level at 0.5 to 25 uM after 24 hrs by Western blot analysis. It is filed as functional, cell-based. Summed up: as §2
In data set [8] the test system is G-361. Put plainly: Cell cycle arrest in human G361 cells assessed as increase in accumulation at sub-G1 phase at 0.5 to 25 uM after 24 hrs by propidium iodide staining-based flow cytometry. It is filed as functional. An outline of the steps: as §3
(In general: A flow cytometer gives signals particle by particle.)

Data set [9] deals with G-361. The data set is described as follows: Induction of apoptosis in human G361 cells assessed as effect on Mcl1 expression level at 0.5 to 25 uM after 24 hrs by Western blot analysis. It is filed as functional, cell-based. Summed up:
as §2

In data set [10] the test system is G-361. Put plainly: Induction of apoptosis in human G361 cells assessed as downregulation of phosphorylated Rb expression at 12.5 to 25 uM after 24 hrs by Western blot analysis. The format is functional, cell-based. Summed up:
as §2

Data set [11] concerns G-361. Put plainly: Induction of apoptosis in human G361 cells assessed as increase in cleaved PARP expression at 0.5 to 25 uM after 24 hrs by Western blot analysis. The format is functional, cell-based. Summed up:
as §2

Data set [12] deals with Mitogen-activated protein kinase; ERK1/ERK2 (Homo sapiens) (UniProt P27361+P28482). The data set is described as follows: Inhibition of ERK1/2 phosphorylation at Thr202/Tyr204 in human G361 cells at 12.5 to 25 uM after 24 hrs by Western blotting analysis relative to control. It is filed as cell-based. An outline of the steps: as §2
In data set [13] the test system is G-361. Put plainly: Induction of apoptosis in human G361 cells assessed as effect on p53 protein expression level at 0.5 to 25 uM after 24 hrs by Western blot analysis. It is filed as functional, cell-based. Summed up: as §2
For data set [14], the system named is G-361. Put plainly: Induction of apoptosis in human G361 cells assessed as increase in cleaved caspase-7 expression at 0.5 to 25 uM after 24 hrs by Western blot analysis. The format is functional, cell-based. An outline of the steps:
as §2

In data set [15] the test system is G-361. Put plainly: Cell cycle arrest in human G361 cells assessed as reduction in accumulation at G2/M phase at 0.5 to 25 uM after 24 hrs by propidium iodide staining-based flow cytometry. The format is functional. Summed up: as §3

Sequence of Mitogen-activated protein kinase; ERK1/ERK2 (Homo sapiens) (P27361 whole entry, looked up): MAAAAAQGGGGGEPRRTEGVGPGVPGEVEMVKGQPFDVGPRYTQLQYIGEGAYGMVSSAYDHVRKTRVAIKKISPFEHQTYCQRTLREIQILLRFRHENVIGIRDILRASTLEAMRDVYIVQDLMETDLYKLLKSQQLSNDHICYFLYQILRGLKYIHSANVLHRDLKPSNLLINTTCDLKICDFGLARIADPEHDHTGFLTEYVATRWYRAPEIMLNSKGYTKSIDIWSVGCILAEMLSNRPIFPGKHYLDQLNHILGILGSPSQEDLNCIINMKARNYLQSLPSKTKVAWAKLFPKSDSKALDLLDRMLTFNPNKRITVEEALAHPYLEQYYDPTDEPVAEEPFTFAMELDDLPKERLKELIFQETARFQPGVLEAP
Sequence of Mitogen-activated protein kinase; ERK1/ERK2 (Homo sapiens) (P28482 whole entry, looked up): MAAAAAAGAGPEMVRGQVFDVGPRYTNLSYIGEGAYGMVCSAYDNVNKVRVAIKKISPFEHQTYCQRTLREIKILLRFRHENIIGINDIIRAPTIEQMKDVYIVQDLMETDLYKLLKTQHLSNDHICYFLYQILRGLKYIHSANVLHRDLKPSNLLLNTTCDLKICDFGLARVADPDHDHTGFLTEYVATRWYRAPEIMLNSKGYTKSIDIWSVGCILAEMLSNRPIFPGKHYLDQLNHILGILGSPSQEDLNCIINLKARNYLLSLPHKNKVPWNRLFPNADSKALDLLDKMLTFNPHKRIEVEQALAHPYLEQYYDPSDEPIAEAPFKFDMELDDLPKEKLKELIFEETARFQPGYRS

As for `C=C(C)[C@@H]1CC[C@]2(C(=O)NCc3ccncc3)CC[C@]3(C)[C@H](CC[C@@H]4[C@@]5(C)CC[C@H](O)C(C)(C)[C@@H]5CC[C@]43C)[C@@H]12`, the selectivity ratio in data set [1] came to 1. Besides, the pIC50 is 4.95 in the data set on BJ; 4.94 in the data set with G-361 [2]; 4.73 in the data set on CCRF-CEM; 4.83 in the data set on HeLa; 4.68 with MCF7.
For the compound `C=C(C)[C@@H]1CC[C@]2(C(=O)O)CC[C@]3(C)[C@H](CC[C@@H]4[C@@]5(C)CC[C@H](OC(=O)CCC(=O)NCc6ccccn6)C(C)(C)[C@@H]5CC[C@]43C)[C@@H]12`, the result in the data set on G-361 [3], in the data set on G-361 [4], in the data set with G-361 [8], in the data set on G-361 [10], in the data set with G-361 [11] and in the data set on G-361 [14] was Active. Moreover, in the data set on G-361 [15], the outcome was Active. In data set [1], the selectivity ratio was found to be 19.3. The pIC50 with BJ is 4.34; with G-361 [2], 5.62; in the data set on CCRF-CEM, 5.16; in the data set with HeLa, 5.64; in the data set on MCF7 it was 5.66. Also, the Activity entry in the data set on G-361 [5] is given as “Non-Toxic”. Besides, the “fold change (FC)” value with G-361 [6] is reported as “<=18”. The result with G-361 [7], in the data set on G-361 [9] and with G-361 [13] was inactive. The inhibition result in data set [12] is “Active”.
As to `C=C(C)[C@@H]1CC[C@]2(C(=O)NCc3cccnc3)CC[C@]3(C)[C@H](CC[C@@H]4[C@@]5(C)CC[C@H](O)C(C)(C)[C@@H]5CC[C@]43C)[C@@H]12`, in data set [1], the selectivity ratio is 1. Further, the pIC50 in the data set on BJ was 4.76; in the data set with G-361 [2], 4.74; with CCRF-CEM it was 4.60; in the data set with HeLa, 4.63; in the data set on MCF7, 4.41.
Consider `C=C(C)[C@@H]1CC[C@]2(C(=O)O)CC[C@]3(C)[C@H](CC[C@@H]4[C@@]5(C)CC[C@H](OC(=O)CCC(=O)NCc6ccncc6)C(C)(C)[C@@H]5CC[C@]43C)[C@@H]12`, for which the result in the data set on G-361 [4], in the data set with G-361 [6], in the data set on G-361 [8] and with G-361 [15] was inactive. Moreover, the pIC50 in the data set with BJ was less than 4.30; in the data set on G-361 [2], 4.49; in the data set with CCRF-CEM, 4.65; with HeLa, 4.39; in the data set on MCF7, less than 4.30.
Regarding `C=C(C)[C@@H]1CC[C@]2(C(=O)O)CC[C@]3(C)[C@H](CC[C@@H]4[C@@]5(C)CC[C@H](OC(=O)CCC(=O)NCc6cccnc6)C(C)(C)[C@@H]5CC[C@]43C)[C@@H]12`, the result in the data set on G-361 [3], in the data set with G-361 [4], in the data set on G-361 [8], in the data set with G-361 [10], in the data set on G-361 [11] and with G-361 [14] was Active. Besides, the result in the data set with G-361 [15] was Active. Besides, the selectivity ratio in data set [1] came out at 100. Moreover, the pIC50 is 4.30 in the data set on BJ; 6.30 with G-361 [2]; 5.19 in the data set with CCRF-CEM; 5.62 with HeLa; 5.85 in the data set with MCF7. In the data set with G-361 [5], the Activity entry is recorded as “Non-Toxic”. Moreover, in the data set on G-361 [6], the “fold change (FC)” value amounted to 12. For the same compound, the result in the data set on G-361 [7], in the data set on G-361 [9] and in the data set on G-361 [13] was inactive. Besides, in data set [12], the inhibition result was “Active”.
For `C=C(C)[C@@H]1CC[C@]2(C(=O)NCc3ccccn3)CC[C@]3(C)[C@H](CC[C@@H]4[C@@]5(C)CC[C@H](O)C(C)(C)[C@@H]5CC[C@]43C)[C@@H]12`, the selectivity ratio in data set [1] was determined as 1. Moreover, the pIC50 is 4.80 in the data set with BJ; 4.79 with G-361 [2]; 4.73 in the data set with CCRF-CEM; 4.83 in the data set with HeLa; 4.57 in the data set on MCF7.
